In ChEMBL document CHEMBL3608232, “Exploring the Existing Drug Space for Novel pTyr Mimetic and SHP2 Inhibitors” (ACS Med Chem Lett, 2015) one finds inhibition, Activity and fold change (FC) data, which are given here for 6 compounds.

Assay [1] addresses T1, Tyrosine-protein phosphatase non-receptor type 11 (Homo sapiens) (UniProt Q06124).
T1 sequence (whole entry): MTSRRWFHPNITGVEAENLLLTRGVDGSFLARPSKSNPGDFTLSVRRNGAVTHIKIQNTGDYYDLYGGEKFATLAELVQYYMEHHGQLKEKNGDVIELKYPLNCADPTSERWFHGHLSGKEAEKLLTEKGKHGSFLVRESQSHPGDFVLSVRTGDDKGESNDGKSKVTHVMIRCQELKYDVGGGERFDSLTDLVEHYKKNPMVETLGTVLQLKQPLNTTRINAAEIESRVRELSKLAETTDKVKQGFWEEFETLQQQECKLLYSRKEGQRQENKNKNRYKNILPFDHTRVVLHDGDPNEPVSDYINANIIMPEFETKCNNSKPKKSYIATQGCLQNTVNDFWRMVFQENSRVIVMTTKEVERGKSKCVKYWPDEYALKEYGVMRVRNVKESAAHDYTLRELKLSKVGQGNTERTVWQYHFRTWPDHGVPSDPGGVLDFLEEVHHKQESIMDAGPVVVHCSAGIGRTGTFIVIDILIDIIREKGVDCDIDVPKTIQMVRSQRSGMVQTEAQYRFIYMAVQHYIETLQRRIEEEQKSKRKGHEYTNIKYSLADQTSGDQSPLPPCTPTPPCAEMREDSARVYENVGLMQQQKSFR
Description: Inhibition of phosphatase activity of SHP2 (unknown origin) using pNPP as a substrate at 50 uM after 10 mins by spectrophotometer analysis.

Assay [2] concerns NCI-H1975. Description: Cytotoxicity against human NCI-H1975 cells by MTT assay. The format is functional, cell-based.
The subject of assay [3] is MDA-MB-231. Nature of the assay: Cytotoxicity against human MDA-MB-231 cells by MTT assay. It counts as functional, cell-based.
Assay [4] deals with MDA-MB-231. Nature of the assay: Cytotoxicity against human MDA-MB-231 cells at 20 to 40 uM by MTT assay. It counts as functional, cell-based.
Assay [5] has as its target T1, Tyrosine-protein phosphatase non-receptor type 11 (Homo sapiens). Nature of the assay: Inhibition of SHP2 in human NCI-H1975 cells assessed as increase in EGF-induced paxillin phosphorylation at Y118 at 40 uM after 60 mins relative to control.
For assay [6] the target is unchanged. Nature of the assay: Inhibition of SHP2 in human NCI-H1975 cells assessed as reduction of EGF-induced ERK1/2 activation at 40 uM after 60 mins relative to control. It counts as cell-based. In outline: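 H1975 cells were stimulated with EGF and ERK1/2 and paxillin phosphorylation was assessed by immunoblot. Band intensities were quantified, and pERK1/2/total ERK1/2 or pPaxillin(Y118)/total paxillin ratios were normalized to the reference. Blots are representative of at least two independent experiments, with quantified values given as mean ± SD.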

Assay [7] has as its system NCI-H1975. Nature of the assay: Cytotoxicity against human NCI-H1975 cells at 20 to 40 uM by MTT assay. It counts as functional, cell-based.

The source made the active and inactive calls. The calls are words filed in the database; no cut-off is given here.

For `O=C(O)C(=O)Nc1ccc(CNC(=O)C(c2ccccc2)S(=O)(=O)O)cc1` (stereo not given), in assay [1], the inhibition entry is “inactive”.

For `CC(C)c1ccc(NC(=O)C(=O)Nc2ccc(NC(=O)C(c3ccccc3)S(=O)(=O)O)cc2)cc1` (stereo not given), the Activity entry in assay [2] and in assay [3] was “Dose-dependent effect” throughout.

Regarding `O=C(O)C(=O)Nc1cccc(NC(=O)C(c2ccccc2)S(=O)(=O)O)c1` (stereo not given), the inhibition result in assay [1] is “inactive”.

Turning to `O=C(Nc1ccccc1)C(=O)Nc1ccc(NC(=O)C(c2ccccc2)S(=O)(=O)O)cc1` (stereo not given), the result in assay [4] and in assay [7] was inactive. Further, the fold change (FC) in assay [5] worked out at 1.1; in assay [6], 1.

For `O=C(O)C(=O)Nc1ccc(NC(=O)C(c2ccccc2)S(=O)(=O)O)cc1` (stereo not given), in assay [1], the inhibition result is “inactive”.

As to `O=C(O)C(=O)NCc1ccc(NC(=O)C(c2ccccc2)S(=O)(=O)O)cc1` (stereo not given), in assay [1], the inhibition result is “inactive”.
